Data published in ChEMBL document CHEMBL5647699, “Discovery of a chemical probe for PRDM9” (Nat Commun, 2019).
Active and inactive are the calls of the source. The rule behind the calls is not given here.

How the values were obtained:
[1] = target: Protein arginine N-methyltransferase 7 (Homo sapiens) (UniProt Q9NVM4); test: Inhibition of PRMT7 (unknown origin) at 1 to 10 uM; conditions: dose 1-10 µM
[2] = target: Histone-lysine N-methyltransferase 2A (Homo sapiens) (UniProt Q03164); test: Inhibition of MLL1 (unknown origin) at 1 to 10 uM; conditions: dose 1-10 µM
[3] = target: Protein arginine N-methyltransferase 9 (Homo sapiens) (UniProt Q6P2P2); test: Inhibition of PRMT9 (unknown origin) at 1 to 10 uM; conditions: dose 1-10 µM
HEK-293T [4] = test: Cytotoxicity against HEK293T cells at 10 uM measured after 4 days by IncuCyte zoom live-cell imaging analysis; assay type: toxicity, cell-based; conditions: human, 96 h, time 4 day
[5] = target: Histone-lysine N-methyltransferase PRDM9 (Homo sapiens) (UniProt Q9NQV7); test: Inhibition of FLAG tagged PRDM9 transfected in HEK293T cells assessed as inhibition of trimethylation H3K4 at 10 uM measured after 20 hrs by Western blot analysis; assay type: cell-based
Sequence of Histone-lysine N-methyltransferase PRDM9 (Homo sapiens) (Q9NQV7 whole entry): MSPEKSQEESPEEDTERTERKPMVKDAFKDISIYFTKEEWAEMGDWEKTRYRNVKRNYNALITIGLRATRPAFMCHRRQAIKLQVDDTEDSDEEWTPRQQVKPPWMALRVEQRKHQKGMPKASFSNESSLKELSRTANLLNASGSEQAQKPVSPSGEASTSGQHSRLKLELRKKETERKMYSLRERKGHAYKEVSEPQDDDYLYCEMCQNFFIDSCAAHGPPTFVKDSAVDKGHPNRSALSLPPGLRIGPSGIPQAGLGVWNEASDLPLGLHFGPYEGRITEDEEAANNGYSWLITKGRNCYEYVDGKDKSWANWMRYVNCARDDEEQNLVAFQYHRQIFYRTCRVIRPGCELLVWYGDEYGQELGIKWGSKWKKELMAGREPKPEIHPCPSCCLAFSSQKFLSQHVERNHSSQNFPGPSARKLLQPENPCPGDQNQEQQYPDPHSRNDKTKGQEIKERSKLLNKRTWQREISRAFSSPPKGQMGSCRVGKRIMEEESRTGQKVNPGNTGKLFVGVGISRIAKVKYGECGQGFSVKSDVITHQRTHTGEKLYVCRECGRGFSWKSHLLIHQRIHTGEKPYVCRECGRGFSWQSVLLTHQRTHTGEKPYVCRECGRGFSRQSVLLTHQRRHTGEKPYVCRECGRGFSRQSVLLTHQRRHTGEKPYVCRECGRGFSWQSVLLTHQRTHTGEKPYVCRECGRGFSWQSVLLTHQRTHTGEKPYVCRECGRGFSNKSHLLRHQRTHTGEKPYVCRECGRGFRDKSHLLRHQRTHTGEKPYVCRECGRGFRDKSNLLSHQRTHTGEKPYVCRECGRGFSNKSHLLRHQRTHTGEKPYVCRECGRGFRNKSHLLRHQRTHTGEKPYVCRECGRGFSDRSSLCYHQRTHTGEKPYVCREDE

[6] = target: Histone-lysine N-methyltransferase EHMT1 (Homo sapiens) (UniProt Q9H9B1); test: Inhibition of EHMT1 (unknown origin) at 1 to 10 uM; conditions: dose 1-10 µM
RPMI-8226 = test: Cytotoxicity against human RPMI-8226 cells at upto 30 uM measured for 3 to 6 days by celltiter glo assay; assay type: functional, cell-based; conditions: time 3-6 day
[7] = target: Histone-arginine methyltransferase CARM1 (Homo sapiens) (UniProt Q86X55); test: Inhibition of PRMT4 (unknown origin) at 1 to 10 uM; conditions: dose 1-10 µM
[8] = target: Protein arginine N-methyltransferase 5 (Homo sapiens) (UniProt O14744); test: Inhibition of PRMT5 (unknown origin) at 1 to 10 uM; conditions: dose 1-10 µM
HEK-293T [9] = test: Cytotoxicity against HEK293T cells at 3 uM measured after 24 hrs by IncuCyte zoom live-cell imaging analysis; assay type: toxicity, cell-based; conditions: human
How it was run: (§1)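 HEK293T cells seeded, treated next day with compound for 1 day; cell number counted by live-cell imaging after Vybrant DyeCycle Green staining; mean ± sd, n = 3.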

[10] = target: Histone-lysine N-methyltransferase KMT5C (Homo sapiens) (UniProt Q86Y97); test: Inhibition of SUV420H2 (unknown origin) at 1 to 10 uM; conditions: dose 1-10 µM
Sequence of Histone-lysine N-methyltransferase KMT5C (Homo sapiens) (Q86Y97 whole entry, looked up): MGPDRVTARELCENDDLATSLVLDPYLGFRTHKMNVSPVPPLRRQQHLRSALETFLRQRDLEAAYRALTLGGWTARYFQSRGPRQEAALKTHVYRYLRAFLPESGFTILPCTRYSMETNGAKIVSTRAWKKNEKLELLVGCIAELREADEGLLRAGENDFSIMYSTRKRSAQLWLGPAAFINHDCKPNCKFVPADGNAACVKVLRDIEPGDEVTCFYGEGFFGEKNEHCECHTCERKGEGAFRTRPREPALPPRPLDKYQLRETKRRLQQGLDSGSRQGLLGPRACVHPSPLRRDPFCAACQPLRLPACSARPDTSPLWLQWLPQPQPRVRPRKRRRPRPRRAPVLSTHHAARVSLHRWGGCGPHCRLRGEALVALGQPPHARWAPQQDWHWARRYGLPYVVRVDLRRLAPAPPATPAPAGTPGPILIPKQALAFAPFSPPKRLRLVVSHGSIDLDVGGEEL

[11] = target: Histone-lysine N-methyltransferase KMT5B (Homo sapiens) (UniProt Q4FZB7); test: Inhibition of SUV420H1 (unknown origin) at 1 to 10 uM; conditions: dose 1-10 µM
HEK-293T [12] = test: Cytotoxicity against HEK293T cells at 3 uM measured after 4 days by IncuCyte zoom live-cell imaging analysis; assay type: toxicity, cell-based; conditions: human, 96 h, time 4 day
[13] = target: Protein arginine N-methyltransferase 1 (Homo sapiens) (UniProt Q99873); test: Inhibition of PRMT1 (unknown origin) at 1 to 10 uM; conditions: dose 1-10 µM
CAL-85-1 = test: Cytotoxicity against human CAL-85-1 cells at upto 30 uM measured for 3 to 6 days by celltiter glo assay; assay type: functional, cell-based; conditions: time 3-6 day
[14] = target: Histone-lysine N-methyltransferase EHMT2 (Homo sapiens) (UniProt Q96KQ7); test: Inhibition of G9a (unknown origin) at 1 to 10 uM; conditions: dose 1-10 µM
Sequence of Histone-lysine N-methyltransferase EHMT2 (Homo sapiens) (Q96KQ7 whole entry): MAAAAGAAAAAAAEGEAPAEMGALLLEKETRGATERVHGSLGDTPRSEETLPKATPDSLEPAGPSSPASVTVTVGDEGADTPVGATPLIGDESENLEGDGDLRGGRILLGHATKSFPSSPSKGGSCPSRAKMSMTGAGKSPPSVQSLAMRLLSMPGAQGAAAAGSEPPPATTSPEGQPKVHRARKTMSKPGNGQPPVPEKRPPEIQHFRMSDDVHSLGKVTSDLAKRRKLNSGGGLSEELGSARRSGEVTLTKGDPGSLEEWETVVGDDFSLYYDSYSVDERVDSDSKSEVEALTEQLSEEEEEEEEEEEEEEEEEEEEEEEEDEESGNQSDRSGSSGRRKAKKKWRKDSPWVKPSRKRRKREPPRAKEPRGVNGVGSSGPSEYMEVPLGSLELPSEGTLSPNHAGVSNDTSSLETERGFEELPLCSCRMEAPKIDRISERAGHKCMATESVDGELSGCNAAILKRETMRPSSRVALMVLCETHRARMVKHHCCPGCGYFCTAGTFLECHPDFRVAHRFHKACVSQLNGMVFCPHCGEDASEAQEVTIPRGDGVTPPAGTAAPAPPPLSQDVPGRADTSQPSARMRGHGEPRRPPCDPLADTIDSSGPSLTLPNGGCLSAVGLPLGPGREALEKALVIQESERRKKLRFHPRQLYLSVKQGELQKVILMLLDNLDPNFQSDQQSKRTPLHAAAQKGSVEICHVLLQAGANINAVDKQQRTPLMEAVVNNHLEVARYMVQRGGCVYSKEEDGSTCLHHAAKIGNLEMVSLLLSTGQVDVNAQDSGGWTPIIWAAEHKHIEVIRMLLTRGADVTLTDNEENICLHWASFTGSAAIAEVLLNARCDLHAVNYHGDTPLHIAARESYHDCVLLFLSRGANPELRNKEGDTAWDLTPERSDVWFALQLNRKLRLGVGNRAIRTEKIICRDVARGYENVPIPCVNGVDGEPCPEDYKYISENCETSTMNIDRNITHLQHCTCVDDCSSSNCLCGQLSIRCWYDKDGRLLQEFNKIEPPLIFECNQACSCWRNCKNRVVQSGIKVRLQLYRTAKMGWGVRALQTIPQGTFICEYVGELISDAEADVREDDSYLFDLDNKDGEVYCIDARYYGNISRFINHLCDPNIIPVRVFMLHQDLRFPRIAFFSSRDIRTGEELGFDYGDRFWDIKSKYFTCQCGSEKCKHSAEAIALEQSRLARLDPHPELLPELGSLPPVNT

[15] = target: Histone-lysine N-methyltransferase, H3 lysine-36 specific (Homo sapiens) (UniProt Q96L73); test: Inhibition of NSD1 (unknown origin) at 1 to 10 uM; conditions: dose 1-10 µM
[16] = target: Histone-lysine N-methyltransferase NSD3 (Homo sapiens) (UniProt Q9BZ95); test: Inhibition of NSD3 (unknown origin) at 1 to 10 uM; conditions: dose 1-10 µM
[17] = target: Histone-lysine N-methyltransferase SUV39H2 (Homo sapiens) (UniProt Q9H5I1); test: Inhibition of SUV39H2 (unknown origin) at 1 to 10 uM; conditions: dose 1-10 µM
[18] = target: Histone-lysine N-methyltransferase, H3 lysine-79 specific (Homo sapiens) (UniProt Q8TEK3); test: Inhibition of DOT1L (unknown origin) at 1 to 10 uM; conditions: dose 1-10 µM
[19] = target: Histone-lysine N-methyltransferase PRDM9 (Homo sapiens) (UniProt Q9NQV7); test: Inhibition of PRDM9 (unknown origin) at 1 to 10 uM; conditions: dose 1-10 µM
Spermatocyte [20] = test: Induction of meiotic defect in wild type mouse spermatocyte assessed as non homologous synapsis by SYCP1/SYCP3 staining based immunofluorescence assay; assay type: functional, cell-based
SK-MM-2 = test: Cytotoxicity against human SK-MM-2 cells at upto 30 uM measured for 3 to 6 days by celltiter glo assay; assay type: functional, cell-based; conditions: time 3-6 day
[21] = target: DNMT3B-DNMT3L complex (Homo sapiens) (UniProt Q9UBC3+Q9UJW3); test: Inhibition of DNMT3B/DNMT3L (unknown origin) at 1 to 10 uM; assay type: protein-complex assay; conditions: dose 1-10 µM
[22] = target: RNA 5'-monophosphate methyltransferase (Homo sapiens) (UniProt Q7Z5W3); test: Inhibition of BCDIN3D (unknown origin) at 1 to 10 uM; conditions: dose 1-10 µM
[23] = target: Protein arginine N-methyltransferase 8 (Homo sapiens) (UniProt Q9NR22); test: Inhibition of PRMT8 (unknown origin) at 1 to 10 uM; conditions: dose 1-10 µM
HEK-293T [24] = test: Cytotoxicity against HEK293T cells at 10 uM measured after 24 hrs by IncuCyte zoom live-cell imaging analysis; assay type: toxicity, cell-based; conditions: human; how it was run: as §1
[25] = target: Histone-lysine N-methyltransferase 2C (Homo sapiens) (UniProt Q8NEZ4); test: Inhibition of MLL3 (unknown origin) at 1 to 10 uM; conditions: dose 1-10 µM
[26] = target: DNMT3A2/3L complex (Homo sapiens) (UniProt Q9Y6K1+Q9UJW3); test: Inhibition of DNMT3A/DNMT3L (unknown origin) at 1 to 10 uM; assay type: protein-complex assay; conditions: dose 1-10 µM
Spermatocyte [27] = test: Induction of meiotic defect in wild type mouse spermatocyte assessed as effect on paring of chromosomal homolog by SYCP1/SYCP3 staining based immunofluorescence assay; assay type: functional, cell-based
[28] = target: N-lysine methyltransferase SMYD2 (Homo sapiens) (UniProt Q9NRG4); test: Inhibition of SMYD2 (unknown origin) at 1 to 10 uM; conditions: dose 1-10 µM
[29] = target: Histone-lysine N-methyltransferase SMYD3 (Homo sapiens) (UniProt Q9H7B4); test: Inhibition of SMYD3 (unknown origin) at 1 to 10 uM; conditions: dose 1-10 µM
[30] = target: Histone-lysine N-methyltransferase SETDB1 (Homo sapiens) (UniProt Q15047); test: Inhibition of SETDB1 (unknown origin) at 1 to 10 uM; conditions: dose 1-10 µM
HCC1143 = test: Cytotoxicity against human HCC1143 cells at upto 30 uM measured for 3 to 6 days by celltiter glo assay; assay type: functional, cell-based; conditions: time 3-6 day
[31] = target: Histone-lysine N-methyltransferase ASH1L (Homo sapiens) (UniProt Q9NR48); test: Inhibition of ASH1L (unknown origin) at 1 to 10 uM; conditions: dose 1-10 µM
[32] = target: Protein arginine N-methyltransferase 6 (Homo sapiens) (UniProt Q96LA8); test: Inhibition of PRMT6 (unknown origin) at 1 to 10 uM; conditions: dose 1-10 µM
[33] = target: DNA (cytosine-5)-methyltransferase 1 (Homo sapiens) (UniProt P26358); test: Inhibition of DNMT1 (unknown origin) at 1 to 10 uM; conditions: dose 1-10 µM
[34] = target: Histone-lysine N-methyltransferase SUV39H1 (Homo sapiens) (UniProt O43463); test: Inhibition of SUV39H1 (unknown origin) at 1 to 10 uM; conditions: dose 1-10 µM
[35] = target: N-lysine methyltransferase KMT5A (Homo sapiens) (UniProt Q9NQR1); test: Inhibition of SETD8 (unknown origin) at 1 to 10 uM; conditions: dose 1-10 µM
[36] = target: Protein arginine N-methyltransferase 3 (Homo sapiens) (UniProt O60678); test: Inhibition of PRMT3 (unknown origin) at 1 to 10 uM; conditions: dose 1-10 µM
HCC1806 = test: Cytotoxicity against human HCC1806 cells at upto 30 uM measured for 3 to 6 days by celltiter glo assay; assay type: functional, cell-based; conditions: time 3-6 day
[37] = target: Histone-lysine N-methyltransferase SETD7 (Homo sapiens) (UniProt Q8WTS6); test: Inhibition of SETD7 (unknown origin) at 1 to 10 uM; conditions: dose 1-10 µM
[38] = target: Histone-lysine N-methyltransferase SETD2 (Homo sapiens) (UniProt Q9BYW2); test: Inhibition of SETD2 (unknown origin) at 1 to 10 uM; conditions: dose 1-10 µM
Sequence of Histone-lysine N-methyltransferase SETD2 (Homo sapiens) (Q9BYW2 whole entry): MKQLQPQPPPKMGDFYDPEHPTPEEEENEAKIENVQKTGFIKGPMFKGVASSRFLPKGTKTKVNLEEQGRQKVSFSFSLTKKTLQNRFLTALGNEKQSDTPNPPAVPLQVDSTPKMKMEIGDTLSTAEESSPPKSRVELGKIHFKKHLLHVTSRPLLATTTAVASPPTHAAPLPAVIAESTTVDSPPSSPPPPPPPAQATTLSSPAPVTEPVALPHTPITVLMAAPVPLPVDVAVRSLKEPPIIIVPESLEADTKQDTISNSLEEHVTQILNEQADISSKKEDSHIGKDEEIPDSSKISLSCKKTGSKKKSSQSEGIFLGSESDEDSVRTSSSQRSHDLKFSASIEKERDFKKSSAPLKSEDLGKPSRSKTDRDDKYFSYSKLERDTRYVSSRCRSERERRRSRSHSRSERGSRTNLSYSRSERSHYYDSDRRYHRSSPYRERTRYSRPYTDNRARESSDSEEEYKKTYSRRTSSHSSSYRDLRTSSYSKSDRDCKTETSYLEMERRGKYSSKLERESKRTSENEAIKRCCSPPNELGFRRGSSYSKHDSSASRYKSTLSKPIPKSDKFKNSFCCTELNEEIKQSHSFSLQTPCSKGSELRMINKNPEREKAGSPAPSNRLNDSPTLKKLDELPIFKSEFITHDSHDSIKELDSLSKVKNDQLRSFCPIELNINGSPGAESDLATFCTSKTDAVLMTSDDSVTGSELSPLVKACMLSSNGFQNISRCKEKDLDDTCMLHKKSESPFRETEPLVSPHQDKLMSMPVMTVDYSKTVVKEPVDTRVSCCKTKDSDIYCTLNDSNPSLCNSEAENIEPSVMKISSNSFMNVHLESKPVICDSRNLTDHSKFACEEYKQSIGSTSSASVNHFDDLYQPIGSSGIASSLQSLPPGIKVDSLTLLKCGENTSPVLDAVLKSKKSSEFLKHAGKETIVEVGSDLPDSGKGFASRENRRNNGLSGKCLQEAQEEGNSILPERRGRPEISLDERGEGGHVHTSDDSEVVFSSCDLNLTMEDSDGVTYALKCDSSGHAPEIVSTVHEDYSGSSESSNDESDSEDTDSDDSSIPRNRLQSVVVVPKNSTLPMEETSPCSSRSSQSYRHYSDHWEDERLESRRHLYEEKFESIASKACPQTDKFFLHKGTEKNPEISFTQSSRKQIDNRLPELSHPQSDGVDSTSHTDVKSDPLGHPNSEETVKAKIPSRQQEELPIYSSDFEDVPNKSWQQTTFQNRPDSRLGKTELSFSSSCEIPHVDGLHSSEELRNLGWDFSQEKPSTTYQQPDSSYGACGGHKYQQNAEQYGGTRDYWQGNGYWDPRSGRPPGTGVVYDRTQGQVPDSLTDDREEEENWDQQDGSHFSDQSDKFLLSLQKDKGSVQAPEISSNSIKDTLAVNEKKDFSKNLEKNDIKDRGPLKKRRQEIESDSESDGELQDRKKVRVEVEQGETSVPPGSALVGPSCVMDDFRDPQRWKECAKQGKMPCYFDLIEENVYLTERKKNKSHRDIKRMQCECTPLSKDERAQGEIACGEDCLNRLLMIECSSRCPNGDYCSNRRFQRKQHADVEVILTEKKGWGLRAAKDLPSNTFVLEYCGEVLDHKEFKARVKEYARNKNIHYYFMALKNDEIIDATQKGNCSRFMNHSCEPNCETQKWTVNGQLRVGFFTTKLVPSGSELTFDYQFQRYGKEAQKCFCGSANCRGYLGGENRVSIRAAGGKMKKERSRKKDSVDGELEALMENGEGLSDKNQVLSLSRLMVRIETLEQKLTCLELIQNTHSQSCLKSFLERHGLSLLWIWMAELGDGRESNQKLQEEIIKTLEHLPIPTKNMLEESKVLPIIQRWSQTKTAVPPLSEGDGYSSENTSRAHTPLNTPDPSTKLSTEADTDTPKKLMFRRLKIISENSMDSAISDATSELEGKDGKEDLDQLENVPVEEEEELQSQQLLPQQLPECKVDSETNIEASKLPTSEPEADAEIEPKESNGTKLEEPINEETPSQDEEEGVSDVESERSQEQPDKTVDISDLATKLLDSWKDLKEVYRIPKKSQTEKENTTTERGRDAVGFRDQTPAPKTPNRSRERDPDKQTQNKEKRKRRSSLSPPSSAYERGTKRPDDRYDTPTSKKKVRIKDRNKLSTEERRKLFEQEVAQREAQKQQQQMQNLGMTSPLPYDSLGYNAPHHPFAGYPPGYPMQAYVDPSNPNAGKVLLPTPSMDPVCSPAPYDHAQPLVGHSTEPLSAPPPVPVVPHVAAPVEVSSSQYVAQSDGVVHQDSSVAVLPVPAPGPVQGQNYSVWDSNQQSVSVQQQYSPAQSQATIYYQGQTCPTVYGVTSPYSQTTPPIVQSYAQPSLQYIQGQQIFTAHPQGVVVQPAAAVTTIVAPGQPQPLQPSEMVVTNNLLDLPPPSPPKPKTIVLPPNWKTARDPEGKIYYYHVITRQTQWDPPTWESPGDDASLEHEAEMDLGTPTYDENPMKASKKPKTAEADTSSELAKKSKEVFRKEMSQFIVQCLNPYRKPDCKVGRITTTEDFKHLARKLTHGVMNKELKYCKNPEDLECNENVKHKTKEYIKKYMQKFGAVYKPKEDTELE

[39] = target: Histone-lysine N-methyltransferase PRDM7 (Homo sapiens) (UniProt Q9NQW5); test: Inhibition of PRDM7 (unknown origin) using biotin-tagged Histone H3 (1 to 25) and 3H-SAM as substrate incubated for 90 mins by topcount plate reader analysis
Homo sapiens = species: Homo sapiens; test: Inhibition of PRC2 (unknown origin) at 1 to 10 uM; conditions: dose 1-10 µM
[40] = target: Histone-lysine N-methyltransferase NSD2 (Homo sapiens) (UniProt O96028); test: Inhibition of NSD2 (unknown origin) at 1 to 10 uM; conditions: dose 1-10 µM
MDA-MB-436 = test: Cytotoxicity against human MDA-MB-436 cells at upto 30 uM measured for 3 to 6 days by celltiter glo assay; assay type: functional, cell-based; conditions: time 3-6 day

SMILES: COc1cc(OC)cc(-c2noc(N3CCN(C)C4(CCN(c5ccccc5)CC4)C3)n2)c1
- inhibition [1]: inactive
- inhibition [2]: inactive
- inhibition [3]: inactive
- Activity (HEK-293T [4]): Toxic
- inhibition [5]: inactive
- inhibition [6]: inactive
- Activity (RPMI-8226): inactive
- inhibition [7]: inactive
- inhibition [8]: inactive
- Activity (HEK-293T [9]): Non-Toxic
- inhibition [10]: inactive
- inhibition [11]: inactive
- Activity (HEK-293T [12]): Non-Toxic
- inhibition [13]: inactive
- Activity (CAL-85-1): inactive
- inhibition [14]: inactive
- inhibition [15]: inactive
- inhibition [16]: inactive
- inhibition [17]: inactive
- inhibition [18]: inactive
- inhibition [19]: inactive
- Activity (Spermatocyte [20]): inactive
- Activity (SK-MM-2): inactive
- inhibition [21]: inactive
- inhibition [22]: inactive
- inhibition [23]: inactive
- Activity (HEK-293T [24]): Toxic
- inhibition [25]: inactive
- inhibition [26]: inactive
- Activity (Spermatocyte [27]): inactive
- inhibition [28]: inactive
- inhibition [29]: inactive
- inhibition [30]: inactive
- Activity (HCC1143): inactive
- inhibition [31]: inactive
- inhibition [32]: inactive
- inhibition [33]: inactive
- inhibition [34]: inactive
- inhibition [35]: inactive
- inhibition [36]: inactive
- Activity (HCC1806): inactive
- inhibition [37]: inactive
- inhibition [38]: inactive
- inhibition [39]: inactive
- inhibition (Homo sapiens): inactive
- inhibition [40]: inactive
- Activity (MDA-MB-436): inactive
